Screening results as filed in PubChem BioAssay.
RanGTP-Impb inh: disruptors of Ran-importin-beta complex formation – biochemical, FRET, CFP-Ran, YFP-importin-beta, homogeneous, primary screen; cell-free CFP-Ran/YFP-importin-beta FRET ratio; inhibition, % (no concentration beside the values); actives 1.1% (n = 300,000); AID 2216;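 active means more than half of the replicate wells show a fall in the fluorescence ratio signal beyond about 16%, limit read from the data, passing the limit was not always enough; inconclusive means exactly half of the replicate wells pass the set limit; inactive means fewer than half of replicates pass the limit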;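 further: 0% = DMSO wells and 100% = Ran loaded with GDP instead of GTP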
Runt-SMMHC FRET: Runt domain-CBFb-SMMHC interaction inhibition; Q01196+Q13951; Cerulean-Runt/Venus-CBFb-SMMHC FRET ratio 530/480, 1 h; inhibition, % at 20 µM; actives 0.74% (n = 220,000); AID 1434;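 active means mean inhibition across duplicate retests at 20 µM reaching about 50%, limit read from the data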;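 further: 0% = DMSO wells and 100% = wells with excess untagged CBFb-SMMHC; inhibitors lower the FRET ratio by blocking Runt binding to CBFb-SMMHC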
Target sequence (Q01196 whole entry, looked up, the tested form may be a part): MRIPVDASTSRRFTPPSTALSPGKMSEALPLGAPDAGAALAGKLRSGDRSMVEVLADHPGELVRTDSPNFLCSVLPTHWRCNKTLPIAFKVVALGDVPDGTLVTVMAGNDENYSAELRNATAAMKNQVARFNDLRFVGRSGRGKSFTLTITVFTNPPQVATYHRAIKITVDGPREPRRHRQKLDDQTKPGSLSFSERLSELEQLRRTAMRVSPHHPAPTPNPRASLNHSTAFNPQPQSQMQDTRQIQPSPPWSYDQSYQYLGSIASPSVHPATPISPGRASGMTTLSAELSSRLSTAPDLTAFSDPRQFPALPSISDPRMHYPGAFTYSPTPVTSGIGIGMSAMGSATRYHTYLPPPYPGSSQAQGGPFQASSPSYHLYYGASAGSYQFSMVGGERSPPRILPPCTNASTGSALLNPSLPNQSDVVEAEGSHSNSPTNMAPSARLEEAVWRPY
Target sequence (Q13951 whole entry, looked up, the tested form may be a part): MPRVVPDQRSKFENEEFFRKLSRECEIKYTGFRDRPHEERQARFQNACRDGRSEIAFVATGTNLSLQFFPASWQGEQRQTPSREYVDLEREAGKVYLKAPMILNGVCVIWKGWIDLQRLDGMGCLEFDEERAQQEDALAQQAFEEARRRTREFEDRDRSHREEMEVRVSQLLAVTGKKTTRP
PKD1 inh: PKD1 (human) kinase inhibition; PKD1 kinase fluorescence polarization assay; inhibition, % (test concentration not listed); Q15139; AID 797; actives 0.056% (n = 200,000)
EBV gp42 inh: inhibitors of Epstein-Barr virus glycoprotein 42. Q1HVG2. inhibition, % (tested at 21.74 µM). Fluorescence polarization binding assay, mP read-out. AID 1085. actives 0.42% (n = 220,000)
Runt-CBFb FRET: blocks binding of human RUNX1 Runt domain to CBFb | Q01196+Q13951 | Cerulean-Runt/Venus-CBFb FRET ratio 530/480, 1 h | inhibition, % at 20 µM | actives 0.46% (n = 220,000) | AID 1496;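 active means inhibition over about 50% at 20 µM in the single-dose screen, limit read from the data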;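 further: 0% = DMSO wells and 100% = excess unlabeled CBFb competitor control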
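test system = Cerulean-tagged RUNX1 Runt domain (FRET donor) fusion protein | reagent = Venus-CBFb binding partner, 100 nM | incubation = protein complex preformed 1 h, compound exposure 1 h, room temperature, dark | detection = FRET fluorescence | read-out basis = loss of energy transfer signal | controls = 5 µM unlabeled CBFb as full-inhibition high control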
MEX-5 binding: C. elegans MEX-5 TCR-2 RNA binding activity | MEX-5/FITC-TCR2 RNA binding, fluorescence polarization; active compounds read low | activity score (negative = inhibition of binding), % at 10 µM | Q9XUB2 | actives 0.38% (n = 300,000);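 active means inhibition past about -25% in most replicates, and total fluorescence under double the plate's negative control median, limit read from the data; inconclusive means replicates evenly split on the limit, or fluorescence at least double controls; inactive means too little inhibition in most replicates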;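 further: 0% = DMSO and -100% = 5 µM competing unlabeled TCR2 RNA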
Numbers without * were called inactive; ? = inconclusive; / = no result shown; + = active, no number. Rows were chosen to be rich in hits. Some 2% of all compounds tested hit in one or more screens of this group. Unless noted, no stated cut-off is given here; in the data, active means inhibition above about 50%; inactive means the rest.

SMILES | RanGTP-Impb inh | Runt-SMMHC FRET | PKD1 inh | EBV gp42 inh | Runt-CBFb FRET | MEX-5 binding
C/C(=N/Nc1ccc(C(=O)O)cc1)c1ccc(O)c(O)c1O | -1 | 9 | 26 | -7 | 13 | -41*
Nc1c(S(=O)(=O)c2ccccc2)c2nc3ccccc3nc2n1Cc1ccco1 | 14 | -21 | -4 | 62* | 21 | 2
CN1Cc2sc(NC(=S)NC(=O)c3ccccc3)c(C#N)c2CC1(C)C | 145* | 67* | / | -38 | 14 | 0
CN(Cc1ccccc1F)Cc1cc(=O)oc2cc(O)c(Cl)cc12 | 67* | / | / | / | / | -5
CCOC(=O)/C(C#N)=C/c1ccc(-c2ccsc2C(=O)OC)o1 | 4 | -280 | -4 | 45 | -123 | -55*
Cc1nc(N2CCCCC2)nc(N2CCCCC2)c1C=O | -2 | -13 | -1 | -11 | -28 | -11
Cc1nn(CC(=O)Nc2ccc3nc4n(c(=O)c3c2)CCCC4)c(C)c1[N+](=O)[O-] | 5 | / | / | / | / | /
CC1CCN(C(=O)CN2C(=O)C(C)(C)Oc3ccc(C(=O)NC(C)C)cc32)CC1 | 0 | / | / | / | / | 0
CC1=C(C#N)C(c2ccc(O)cc2)C2=C(CC(C)(C)CC2=O)N1 (stereo not drawn) | -1 | 8 | -2 | -21 | 4 | 1
COc1ccc(C2=NOC(C(=O)Nc3cccnc3)C2)cc1OC (stereo not drawn) | 4 | -5 | / | 15 | 3 | -4
CC(C)(C)c1ccc(-n2ncc3c2CCCC3NC(=O)C2=NNC(=O)CC2)cc1 (stereo not drawn) | -1 | / | / | / | / | 1
c1coc(-c2nnc(-c3ccco3)nn2)c1 | 3 | / | / | / | / | -59*
Cc1cc(=O)oc2c(CN(C)Cc3ccccc3)c(O)ccc12 | 6 | 82* | 1 | -3 | 36 | 0
N#CCc1nn(-c2ccc(F)cc2)c(N)c1C#N | 3 | -2 | -6 | -5 | 2 | 1
Cc1c(Cl)cccc1NC(=O)c1ncn[nH]1 | 2 | 2 | / | 3 | 2 | 2
O=c1oc2c3c4c(cc2s1)CCCN4CCC3 | -8 | -33 | 7 | 35 | 10 | -32*
Cc1cc2nc(=O)c(/C=C3\C=Nc4ccccc43)c(N)n2o1 | 47* | -45 | / | -36 | -5 | 4
Cc1ccc(N=C2NC(=O)/C(=C/c3cn(C)c4ccccc34)S2)cc1C | / | -310 | -4 | 82* | -209 | /
Fc1ccc(/C=N/NC2=Nc3cccc4cccc2c34)cc1 | 3 | -28 | -1 | 57* | -15 | -5
CCCCN(C(=O)CCSc1ccc(F)cc1)c1c(N)n(Cc2ccccc2)c(=O)[nH]c1=O | 0 | / | / | / | / | -1
CCOc1ccc(CN(C)C(C)C(=O)NCCc2ccc(F)cc2)cc1 (stereo not drawn) | 4 | / | / | / | / | -1
N=C1/C(=C\c2coc3ccccc3c2=O)C(=O)N=C2SC=CN12 | -96 | -81 | / | 47 | -254 | ?
Cc1cccc(N2CCN(C(=O)CCS(=O)(=O)c3ccc4c(c3)NC(=O)CO4)CC2)c1C | 3 | / | / | / | / | 0
CCCN1C(=O)/C(=C/c2c(NCCCOC(C)C)nc3c(C)cccn3c2=O)SC1=S | -17 | -63 | 6 | -61 | -19 | 4
COc1cc(C2C(C#N)=C(N)Oc3n[nH]c(-c4cccnc4)c32)cc(Br)c1O (stereo not drawn) | 10 | 38 | -1 | -15 | 3 | -34*
SMILES | RanGTP-Impb inh | Runt-SMMHC FRET | PKD1 inh | EBV gp42 inh | Runt-CBFb FRET | MEX-5 binding
CN1/C(=C\C=C(/C#N)C(=O)Nc2ccc(Cl)cc2)C(C)(C)c2ccccc21 | 28* | 63 | 13 | 6 | -1 | ?
Cc1ccc(NC(=O)/C(C#N)=C/c2cn(CC(=O)NCc3ccco3)c3ccccc23)cc1C | 0 | -112 | -9 | -116 | -96 | 10
CCc1cc2c3c(c(=O)oc2cc1OC(C)C(=O)O)CCCC3 (stereo not drawn) | -1 | / | / | / | / | 2
O=C1CCCS(=O)(=O)c2ccccc21 | -1 | 3 | 1 | -12 | 1 | 0
COc1ccccc1CC(=O)Nc1sc2c(c1C(N)=O)CCCC2 | -5 | / | / | / | / | 0
Cc1c2ccccc2nc2c(F)c(NCCO)c(F)c(F)c12 | -10 | 3 | 24 | 187* | 2 | -31*
N#CC1=C(N)Oc2n[nH]c(-c3ccc(F)cc3)c2C1c1cccnc1 (stereo not drawn) | 3 | 0 | -4 | 4 | -1 | -3
Oc1ccc(/C=N/N2CCOCC2)c(O)c1O | 2 | -7 | 5 | -16 | 3 | -47*
O=C(COc1ccccc1Cl)N1CCN(C(=O)c2ccco2)CC1 | 2 | / | / | / | / | 2
Cc1cc(O)cc2c1C(=O)/C(=C/c1ccco1)O2 | -27 | / | / | / | / | -42*
Cc1c(C=O)c2ccccn2c1C(=O)c1ccccc1Cl | 2 | / | / | / | / | -3
CCN(CC)c1ccc(/C=C/c2cc(-c3ccccc3)c3ccccc3n2)cc1 | -14 | 84 | / | 68* | -85 | 3
C=CCNC(=O)c1cc2c(=O)n3cc(C)ccc3nc2nc1NCC1CCCO1 (stereo not drawn) | 179* | 60* | -3 | 11 | 19 | -3
O=C(O)c1ccc2nc(-c3ccco3)c(-c3ccco3)nc2c1 | / | 8 | -1 | -13 | 46 | -29*
Cc1nnc(NC(=O)CN2CCN(Cc3ccc(F)cc3Cl)CC2)s1 | 0 | / | / | / | / | 3
O=C(CN1c2ccccc2Sc2ccccc21)NNC(=O)Nc1cccc(Cl)c1 | -3 | 1 | / | -12 | 0 | 0
N=c1sc2ccccc2n1-c1ccccc1 | 35* | 14 | -5 | -21 | 3 | -2
NC(=S)n1[nH]c(-c2ccc([N+](=O)[O-])cc2)c(N=Nc2cccc(Cl)c2)c1=O | -7 | -8 | 0 | 100* | -9 | -2
CC1CCCCN1C(=O)CN1C(=O)CSc2ccc(S(=O)(=O)N3CCOCC3)cc21 (stereo not drawn) | 2 | / | / | / | / | -1
O=C1NC(=Nc2ccc(Cl)cc2)/C(=C/c2ccco2)S1 | 0 | -254 | 7 | 62* | -25 | -5
COc1cccc2oc3ccc(C#CC4(N)CCCCC4)cc3c(=O)c12 | 1 | / | / | / | / | 3
CCCCn1c(=NC(=O)c2cccnc2)c(C(=O)OCC)cc2c(=O)n3ccccc3nc21 | 82* | 62* | -1 | -1 | 93* | 1
